Source: PubChem
Shown are actives, neighbours in structure and some others; about 1.8% of the full set was active somewhere.
eIF4E 4G PPI: eIF4E–eIF4G protein interaction inhibitors, primary screen, biochemical, uHTS, TR-FRET, eIF4GI fragment; Eukaryotic translation initiation factor 4E (Mus musculus) + Eukaryotic translation …; TR-FRET eIF4E-eIF4GI(517-606) binding, 2 h; inhibition, % at 21.7 µM; actives 0.37% (n = 220,000);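 active = inhibition above about 30%, limit read from the data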
PABP1 MLLE inh: inhibitors of PABP1 MLLE–PAM2 peptide binding, primary screen, biochemical, fluorescence polarization, FITC-PAM2, GST-MLLE. actives 0.36% (n = 360,000). Polyadenylate-binding protein 1 (Homo sapiens), P11940. AID 588489, 2011. inhibition, % at 20 µM; in the data active = inhibition above about 35%, passing the limit was not always enough
Target sequence (P11940 whole entry, looked up): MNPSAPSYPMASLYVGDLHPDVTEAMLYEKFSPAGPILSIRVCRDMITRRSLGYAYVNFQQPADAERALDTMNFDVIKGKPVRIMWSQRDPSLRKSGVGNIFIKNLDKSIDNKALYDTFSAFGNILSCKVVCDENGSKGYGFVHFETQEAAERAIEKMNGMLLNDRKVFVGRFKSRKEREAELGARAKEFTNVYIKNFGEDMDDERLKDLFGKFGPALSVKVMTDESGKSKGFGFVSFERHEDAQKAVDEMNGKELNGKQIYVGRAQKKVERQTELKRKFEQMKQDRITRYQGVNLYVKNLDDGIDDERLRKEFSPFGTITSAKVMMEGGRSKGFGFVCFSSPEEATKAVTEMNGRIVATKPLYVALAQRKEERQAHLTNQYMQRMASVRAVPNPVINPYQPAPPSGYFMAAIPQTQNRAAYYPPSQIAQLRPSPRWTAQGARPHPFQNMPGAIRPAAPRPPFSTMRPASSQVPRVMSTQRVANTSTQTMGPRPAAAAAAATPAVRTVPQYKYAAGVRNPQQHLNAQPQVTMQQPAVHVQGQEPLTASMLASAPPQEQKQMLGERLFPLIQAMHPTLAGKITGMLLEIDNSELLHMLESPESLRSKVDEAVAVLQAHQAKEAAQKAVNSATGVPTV
eIF4H FP inh: human eIF4H binding inhibitors, primary screen, translation initiation inhibitor project, biochemical, uHTS, fluorescence polarization. eIF4H fluorescence polarization binding assay. actives 0.94% (n = 290,000). Eukaryotic translation initiation factor 4H (Homo sapiens), Q15056. AID 2012, 2009. inhibition, % at 35 µM;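 also: calls also rest on retests at 20 µM and on dose response follow-up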
PABP polyA inh: PABP poly(A) RNA binding inhibitors, primary screen, biochemical, fluorescence polarization, uHTS | Polyadenylate-binding protein 1 (Homo sapiens), P11940 | calls only at 35 µM | actives 1% (n = 290,000) | AID 2014, 2009;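 also: calls also rest on retests at 20 µM and on dose response follow-up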
UBC9 SUMO inh: inhibitors of in vitro SUMOylation cascade, primary screen, biochemical, HTRF, uHTS; HTRF SUMOylation assay, SAE1/SAE2 + UBC9; inhibition, % at 35 µM; actives 0.36% (n = 290,000); in the data active = inhibition above about 50%, passing the limit was not always enough; inconclusive = no clear call, values can overlap the other calls
core dimer inh: inhibitors of HCV core protein dimerization, primary screen, biochemical, TR-FRET, high-throughput; TR-FRET GST/Flag-core106 dimerization, 1536-well; inhibition, % at 5 µM; actives 0.33% (n = 300,000);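 active = inhibition above the mean of all tested compounds plus 3 SD, set per screening campaign, cut at about 45% in these data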
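Assay system: GST-tagged and Flag-tagged HCV core protein residues 1-106 / Times: compound-protein-antibody incubation 4 h at 22.5 °C / Signal: time-resolved FRET, ex 340 nm, em 617 and 671 nm / Evaluation: % inhibition based on acceptor/donor emission ratio / Benchmarks: wells lacking GST-core106 and wells with excess unlabelled core106 / Repeats: singlicate, one well per compound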
Numbers stand for hits; - = inactive; ? = inconclusive; . = no result shown; + = active, no number. Unless noted, no rule for the calls is given here.

SMILES	eIF4E 4G PPI	PABP1 MLLE inh	eIF4H FP inh	PABP polyA inh	UBC9 SUMO inh	core dimer inh
CCCCc1ccc(C2C(C#N)=C(N)SC(N)=C2C#N)s1	-	.	?	?	-	59
O=C(O)CCCCCNC(=O)Nc1ccc2c(c1)OCCO2	-	-	-	-	-	-
CCOC(=O)C(=O)C1=C(N2CCOCC2)/C(=C\c2cccc([N+](=O)[O-])c2)CC1	-	-	-	+	-	-
Cc1cccc(C)c1NC(=S)Nc1ccc(F)cc1	-	44	-	-	-	-
O=C(NC(=S)Nc1ccccc1)c1csnn1	-	37	-	-	-	-
O=C(NCN1C(=O)C2C3C=CC(C3)C2C1=O)Nc1ccccn1 (stereo not drawn)	-	-	-	-	-	-
CCOc1cccc(=O)c2c(C)oc(C)c12	-	44	-	-	-	-
Cn1c(-c2ccc(C=O)s2)nc2c3ccccc3c3ccccc3c21	-	-	-	-	97	-
O=C(O)COc1ccc2c(c1)O/C(=C\c1ccco1)C2=O	.	-	77	+	-	-
Cc1cc(C(=O)NCc2ccc(C(=O)O)o2)c(C)o1	-	-	-	+	-	-
O=C1ON=C(c2ccccc2)/C1=C/c1ccc(O)c(O)c1	.	-	-	+	-	-
NC(=O)NCCc1ccccc1	.	-	-	-	-	-
COc1ccc(Cc2n[nH]c(=S)n2NC(=O)Nc2ccc(Cl)c(Cl)c2)cc1	-	-	-	-	97	-
COc1ccc(CNC(=O)C[C@H]2C[C@H](C(=O)N3CCOCC3)[C@@]3(CCC4CCCC4)c4[nH]c5cc(CCC(=O)N(C)C)ccc5c4CCN3C2=O)cc1OC	.	-	.	.	.	.
COC(=O)/C=C/c1cccc([C@H]2[C@@H]3C=CC[C@@H](C)[C@@H]3C(=O)N2Cc2ccccc2)c1	.	-	.	.	.	.
Cc1cccc(NC(=O)CC2SC(=O)N(c3ccccc3)C2=O)c1 (stereo not drawn)	-	-	-	-	-	-
CCn1cc(C(=O)Nc2ccccc2)c(=O)c2ccc(C)nc21	-	.	-	-	-	-
CC(C)(C)OC(=O)C[C@@H]1C/C=C\C[C@H](CC(=O)N[C@H](CO)Cc2ccccc2)C(=O)N[C@@H](Cc2c[nH]c3ccccc23)COC1=O	.	-	.	.	.	.
C/C=C(/C)C(=O)Nc1cccc(C2=NOC3(C2)C[C@@H](C(N)=O)N(C(=O)CC(c2ccccc2)c2ccccc2)C3)c1 (stereo partly drawn)	-	-	-	-	-	-
Cn1cnnc1SCC(=O)Nc1ncc(C(F)(F)F)cc1Cl	-	-	-	-	-	-
COC(=O)c1sc2nc(-c3ccco3)ccc2c1N	-	-	55	-	-	-
CCCNc1nc(Cl)nc(NC(C)(C)C)n1	-	-	-	?	-	-
COc1cccc(NC(=S)N2CCN(C)CC2)c1	.	-	-	-	-	-
Cc1ccc(NC(=O)CSCC(=O)Nc2ccccc2C(=O)NC2CC2)cc1	.	-	.	.	.	.
COc1ccccc1NC(=O)N1CCc2[nH]c3ccc(F)cc3c2C1	-	-	102	+	-	-
SMILES	eIF4E 4G PPI	PABP1 MLLE inh	eIF4H FP inh	PABP polyA inh	UBC9 SUMO inh	core dimer inh
COCCNC(=S)N1CCC2CC1c1cc(-c3ccc4c(c3)OCO4)ccc12 (stereo not drawn)	.	-	.	.	.	.
CCOC(=O)N1CCc2[nH]c3ccc(C)cc3c2C1	-	56	-	-	-	-
CC(=O)N1CCc2[nH]c3ccccc3c2C1	-	-	-	-	-	-
Cc1ccc(S(=O)(=O)/N=C2\C=C(NS(=O)(=O)c3ccccc3)C(=O)c3ccccc32)c(C)c1	.	-	.	.	.	.
O=C(NC(=S)Nc1ccc2c(c1)OCCO2)c1ccccc1	-	38	-	-	-	-
O=C1NC(c2ccccc2)=N/C1=C/c1ccco1	-	-	-	-	-	-
CCC(=O)N1CC2(CC(c3cccc(NC(=O)CC(c4ccccc4)c4ccccc4)c3)=NO2)C[C@H]1C(N)=O (stereo partly drawn)	-	-	-	-	-	-
O=C(Nc1ccc(OCc2ccccc2)cc1)Nc1cccnc1	.	-	-	-	-	-
CC(=O)C1CCCN(C(=O)c2ccc3nc(Cc4cccc(Cl)c4)oc3c2)C1 (stereo not drawn)	.	-	-	-	-	-
C=CCn1c(O)c(N=NC(=O)CNC(=O)Cc2ccccc2)c2ccccc21	.	-	-	-	-	-
COc1ccc(N2CCN(C(=O)CN(C)S(=O)(=O)c3cnc[nH]3)CC2)cc1	-	-	-	-	-	-
CCOC(=O)Cc1csc(NC(=O)c2cc(-c3ccncc3)nc3ccccc23)n1	.	-	.	.	.	.
COc1ccccc1C1C2=C(N=c3s/c(=C/c4cccc(OCC(=O)O)c4)c(=O)n31)c1ccccc1CC2 (stereo not drawn)	-	-	-	-	-	-
CCn1c(C)c(C(C)=O)c(N2CCN(c3ccccc3)CC2)nc1=S	-	-	127.5	+	-	-
C=C(C)CN(CC)c1nc(N)c2c(N)nc3c(c2c1C#N)CC(=O)N3C12CC3CC(CC(C3)C1)C2	-	-	76	+	62	-
CSCc1ccc(C(=O)Nc2ccc(C(N)=O)cc2)cc1	-	-	-	-	-	-
Cc1ccc(S(=O)(=O)/N=C2\C=C(Nc3ccc(O)cc3)C(=O)c3ccccc32)cc1	.	-	.	.	.	.
c1cnc2ccc3ncccc3c2c1	-	-	-	-	-	-
O=C1NC(c2ccccc2Br)=N/C1=C\c1ccco1	-	-	57.1	+	-	-
COc1ccccc1-n1cc(-c2ccc(C)cc2)[nH]c1=S	.	-	-	-	-	-
O=C(O)CCN1C(=O)/C(=C/c2cn(-c3ccccc3)nc2-c2cccs2)SC1=S	30	-	-	-	-	.
Cc1nn(C)c(C)c1N1C(=O)c2cccc3c(N)ccc(c23)C1=O	-	-	-	+	-	-
Cn1c2ccccc2c(=O)c2ccc(NCc3ccc4c(c3)OCO4)cc21	.	-	.	.	.	.
CNc1cccccc1=S	-	49	101	+	-	-
CCN1C=C(Cc2ccccc2C)C2=C(C1)C(c1ccccc1C)C(C#N)=C(N)O2 (stereo not drawn)	-	-	-	+	-	-
COc1ccc(NC(=O)Nc2cc(C)cc(C)c2)cn1	-	66	-	-	-	-
COc1ccc(OC)c(/C=C/C(=O)N2C(=O)c3cccc(N)c3C2=O)c1	-	40	-	-	?	-
Cc1cc(OC(C(=O)O)c2ccccc2)c2c(C)c(Cc3ccccc3)c(=O)oc2c1 (stereo not drawn)	-	-	-	-	51	-
